Measurements taken from PMC3640342 (Pharmaceutical research, 2013).
Values after ≈ are worked out from the molar mass of the structure shown. Values joined by “and” are separate entries in the source; they are usually repeats but may differ in a detail not shown here. Identical values can stand only once. Like-named read-outs stand apart in the source and are kept apart here.

What was measured:
[1] = test system: PrP^Sc levels in ScN2a-cl3 cells; test: cells; format: cell-based, mouse
[2] = Solubility at pH 2, pH 7.4 and in FaSSIF; format: physicochemical; settings: for Solubility pH 7.4: pH 7.4 (phosphate) buffer
Media solubility = format: physicochemical; settings: media used in the cell-based assays, 10% FBS
MDCK-MDR1 cells = test: Bidirectional MDCK-MDR1 cell permeability; format: in vitro ADME, canine; settings: for Papp (A−B) / Papp (B−A): 10 μM, pH 7.4; for Efflux ratio: MDCK-MDR1 cells
mouse liver microsomes = test: Hepatic microsomal stability, mouse; format: in vitro ADME; settings: 1 μM; for t1/2: NADPH
How it was run: (§1)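 Liver microsomes from mouse, rat or human (~0.5 mg/mL final) were incubated at 37°C with test compound at 1 μM final (0.6% ACN, 0.01% DMSO) in PBS pH 7.4 ± 0.05% PS80, with 1 mM NADPH or PBS.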

rat liver microsomes = test: Hepatic microsomal stability, rat; format: in vitro ADME; settings: 1 μM; for t1/2: NADPH
How it was run: as §1

human liver microsomes = test: Hepatic microsomal stability, human; format: in vitro ADME; settings: 1 μM; for t1/2: NADPH
How it was run: as §1

[3] = 3-day multidose PK in liquid diet; format: in vivo, FVB mice; settings: for Brain concentration (C3-day) / Brain and plasma concentrations (C3-day): 3 days in liquid diet
[4] = Hepatic microsomal stability, mouse; format: in vitro ADME; settings: mouse, mouse liver microsomes, pH 7.4
How it was run: as §1

[5] = Hepatic microsomal stability, rat; format: in vitro ADME; settings: rat, rat liver microsomes, pH 7.4
How it was run: as §1

[6] = Hepatic microsomal stability, human; format: in vitro ADME; settings: human, human liver microsomes, pH 7.4
How it was run: as §1

[7] = Single-dose IV PK at 1 mg/kg; format: in vivo, FVB mice; settings: female, FVB, mouse, plasma, iv, 1 mg/kg
How it was run: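 Female FVB mice (~25 g) received 1 mg/kg by tail-vein injection in 10% DMSO in PEG400/water (1:1), 10% DMSO, or 10% ethanol in PEG400/water (1:1). Two mice per time point were killed by CO2 at 5 min and 0.25, 0.5, 1, 2, 4 and 6 h, and heparinized plasma was collected. After protein precipitation, samples were assayed by LC/MS/MS, and parameters came from noncompartmental sparse-sampling analysis.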

[8] = Single-dose oral gavage PK at 10 mg/kg; format: in vivo, FVB mice
How it was run: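 Female FVB mice (~25 g) were dosed at 10 mg/kg by oral gavage in 20% propylene glycol, 5% ethanol, 5% labrosol and 70% PEG400. Two mice per time point were killed by CO2 at 0.25, 0.5, 1, 2, 4, 6 and 24 h. Heparinized plasma and brain (diluted five-fold in water, homogenized) were assayed by LC/MS/MS.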

FVB mice = test: Drug tolerance / lethal toxicity on repeated dosing in liquid diet; format: in vivo
mouse plasma = settings: 1 μM
[9] = mouse brain homogenate, 1 μM, corrected for dilution
[10] = cell-culture media with 10% FBS, 1 μM
[11] = Single-dose oral PK at 40 mg/kg; format: in vivo, FVB mice; settings: single 40 mg/kg oral dose, ranking among 27 2-AMTs and Compd B
[12] = female, FVB, mouse, brain, po, 10 mg/kg
[13] = female, FVB, mouse, plasma, po, 10 mg/kg

SMILES: Cc1ccnc(Nc2nc(-c3ccncc3)cs2)c1 [IND52]
- EC50 [1]: 4950 nM
- Solubility FaSSIF ([2]; fasted-state simulated intestinal fluid): 2 µM (≈ 0.537 µg/mL)
- Solubility pH 2.0 ([2]; pH 2 (HCl) buffer, room temperature overnight): 215 μM
- Solubility pH 7.4 ([2]; room temperature overnight): 1 μM
- Solubility Media (Media solubility): 76 µM (≈ 20.4 µg/mL)
- Papp (A−B) (MDCK-MDR1 cells): 36.2 ×10⁻⁶ cm/s
- Papp (B−A) (MDCK-MDR1 cells): 48.7 ×10⁻⁶ cm/s
- Efflux ratio (MDCK-MDR1 cells): 1.3
- % remaining after a 60-min incubation (mouse liver microsomes): 0%
- % remaining after a 60-min incubation (rat liver microsomes): 8%
- % remaining after a 60-min incubation (human liver microsomes): 30%
- Brain concentration (C3-day) ([3]; 40 mg/kg dose): no measurable brain concentrations

SMILES: COc1ccc(-c2csc(Nc3cnccn3)n2)cc1OC [IND82]
- EC50 [1]: 15600 nM

SMILES: CC(=O)CC(c1ccccc1)c1c(O)c2ccccc2oc1=O (stereo not shown) [Warfarin]
- Unbound (%) (human plasma; human, plasma, pH 7.4): 0.68±0.0023%

SMILES: Cc1ccnc(Nc2nc(-c3ccc4c(c3)OCCO4)cs2)c1 [IND57]
- EC50 [1]: > 10000 nM

SMILES: COc1ccc(-c2csc(Nc3cc4ccccc4cn3)n2)cc1OC [IND46]
- Solubility pH 7.4 ([2]; room temperature overnight): <1 μM
- Solubility Media (Media solubility): 174 µM (≈ 63.2 µg/mL)
- % remaining after a 60-min incubation (mouse liver microsomes): 58%
- % remaining after a 60-min incubation (rat liver microsomes): 61%
- % remaining after a 60-min incubation (human liver microsomes): 83%

SMILES: Cc1ccc(Nc2nc(-c3ccc(-c4ccccn4)s3)cs2)nc1 [IND76]
- EC50 [1]: 1230 nM

SMILES: Cc1ccc(Nc2nc(-c3ccc(OC(F)(F)F)cc3)cs2)nc1 [IND26]
- EC50 [1]: > 10000 nM

SMILES: Cc1ccnc(Nc2nc(-c3cc(-c4ccc(Cl)cc4)no3)cs2)c1 [IND64]
- EC50 [1]: 850 nM

SMILES: C(=N\Nc1ccc(-c2cnco2)cc1)/c1ccncc1 [Compd B, (E)-5-(4-(2-(pyridin-4-ylmethylene)hydrazinyl)phenyl)oxazole, reference compound]
- EC50 ([1]; Mus musculus, 120 h): 250 nM
- half-life at 1 μM [4]: 30 min
- remaining at 1 h, 1 μM [4]: 29%
- t1/2 (mouse liver microsomes): rapidly metabolized
- half-life at 1 μM [5]: > 60 min
- remaining at 1 h, 1 μM [5]: 77%
- t1/2 (rat liver microsomes): relatively stable
- half-life at 1 μM [6]: > 60 min
- remaining at 1 h, 1 μM [6]: 68%
- t1/2 (human liver microsomes): relatively stable
- Vd [7]: 1.53 L/kg
- clearance [7]: 76 mL/min/kg
- %F (absolute oral bioavailability) ([8]; PO 10 mg/kg vs IV 1 mg/kg, plasma): 24.8%
- Brain/Plasma AUClast Ratio ([8]; PO 10 mg/kg, 10 mg/kg): 0.51
- AUC(0-t) [8, 12]: 1.06 ± 0.1 µM·h
- Cmax [8, 12]: 460 ± 160 nM
- tmax [8, 12]: 120 min
- AUC(0-t) [8, 13]: 2.06 ± 0.06 µM·h
- Cmax [8, 13]: 830 ± 380 nM
- half-life [8, 13]: 60.6 min
- tmax [8, 13]: 30 min
- AUC/EC50 ratios in brain and plasma, total concentration ([3]; 100 mg/kg/day for 3 days, AUC = C3-day × τ): greater than 100
- Brain and plasma concentrations (C3-day) ([3]; 25 and 50 mg/kg/day): below the level of quantification
- Deaths (FVB mice; 150 mg/kg/day for 8 days in liquid diet): two of four mice
- Lethal toxicity (FVB mice; 25, 50, and 100 mg/kg/day in liquid diet): none showed lethal toxicity
- Unbound (%) (mouse plasma): 9% and 9.06±2.31%
- Unbound (%) (human plasma; human plasma, 1 μM): 2.1% and 2.10±1.11%
- Unbound (%) [9]: 11% and 11.4±2.89%
- Unbound (%) [10]: 37% and 36.5±3.30%

SMILES: COc1ccc(-c2csc(Nc3cc(C)ccn3)n2)cc1OC [IND42]
- EC50 [1]: 1000 nM

SMILES: c1ccc2cc(Nc3nc(-c4ccncc4)cs3)ncc2c1 [IND85]
- EC50 [1]: 310 nM
- Solubility pH 7.4 ([2]; room temperature overnight): <1 μM
- Solubility Media (Media solubility): 116 µM (≈ 35.3 µg/mL)
- Papp (A−B) (MDCK-MDR1 cells): 3.03 ×10⁻⁶ cm/s
- Papp (B−A) (MDCK-MDR1 cells): 4.44 ×10⁻⁶ cm/s
- Efflux ratio (MDCK-MDR1 cells): 1.5
- % remaining after a 60-min incubation (mouse liver microsomes): 6%
- % remaining after a 60-min incubation (rat liver microsomes): 32%
- % remaining after a 60-min incubation (human liver microsomes): 66%
- Brain and plasma concentrations (C3-day) ([3]; 40, 80, 130 and 210 mg/kg/day): ≤ 1 µM

SMILES: COc1ccc(-c2csc(Nc3ccc(C)cn3)n2)c(OC)c1 [IND74]
- EC50 [1]: 3130 nM

SMILES: Cc1ccc(Nc2nc(-c3c(-c4ccccc4)noc3C)cs2)nc1 [IND36]
- EC50 [1]: > 32000 nM

SMILES: Cc1ccc(Nc2nc(-c3cc(-c4ccccc4)no3)cs2)nc1 [IND33]
- EC50 [1]: 940 nM
- Solubility pH 7.4 ([2]; room temperature overnight): <1 μM
- Solubility Media (Media solubility): 225 µM (≈ 75.2 µg/mL)
- Papp (A−B) (MDCK-MDR1 cells): 6.8 ×10⁻⁶ cm/s
- Papp (B−A) (MDCK-MDR1 cells): 8.3 ×10⁻⁶ cm/s
- Efflux ratio (MDCK-MDR1 cells): 1.2
- % remaining after a 60-min incubation (mouse liver microsomes): 111%
- % remaining after a 60-min incubation (rat liver microsomes): 73%
- % remaining after a 60-min incubation (human liver microsomes): 42%
- Brain concentration (C3-day) ([3]; 130 mg/kg dose): ~ 30 μM

SMILES: COc1ccc(-c2csc(Nc3ccc(C(F)(F)F)cn3)n2)cc1OC [IND43]
- EC50 [1]: 2530 nM

SMILES: Cc1ccnc(Nc2nc(-c3ccc(OC(F)(F)F)cc3)cs2)c1 [IND78]
- EC50 [1]: > 32000 nM

SMILES: Cc1ccnc(Nc2nc(-c3ccc(O)cc3)cs2)c1 [IND49]
- EC50 [1]: > 10000 nM
- AUClast values, brain and plasma [11]: lowest AUClast values

SMILES: COc1ccc(-c2csc(Nc3ccc4ccccc4n3)n2)cc1OC [IND47]
- EC50 [1]: 430 nM
- Solubility pH 7.4 ([2]; room temperature overnight): <1 μM
- Solubility Media (Media solubility): 52 µM (≈ 18.9 µg/mL)
- Papp (A−B) (MDCK-MDR1 cells): 9.2 ×10⁻⁶ cm/s
- Papp (B−A) (MDCK-MDR1 cells): 8.9 ×10⁻⁶ cm/s
- Efflux ratio (MDCK-MDR1 cells): 1
- % remaining after a 60-min incubation (mouse liver microsomes): 56%
- % remaining after a 60-min incubation (rat liver microsomes): 50%
- % remaining after a 60-min incubation (human liver microsomes): 113%
- Brain and plasma concentrations (C3-day) ([3]; 40, 80, 130 and 210 mg/kg/day): ≤ 1 µM

SMILES: Cc1ccnc(Nc2nc(-c3ccccc3O)cs2)c1 [IND48]
- EC50 [1]: > 10000 nM
- AUClast values, brain and plasma [11]: lowest AUClast values

SMILES: COc1ccc(-c2csc(Nc3cc4ccccc4cn3)n2)cc1 [IND86]
- EC50 [1]: 340 nM

SMILES: c1ccc2cc(Nc3nc(-c4cc5ccccc5o4)cs3)ncc2c1 [IND91]
- EC50 [1]: 920 nM
- Brain and plasma concentrations (C3-day) ([3]; 40, 80, 130 and 210 mg/kg/day): ≤ 1 µM

SMILES: Cc1cccc(Nc2nc(-c3cc4ccccc4o3)cs2)n1 [IND22]
- EC50 [1]: 1460 nM
- Solubility pH 7.4 ([2]; room temperature overnight): <1 μM
- Solubility Media (Media solubility): 20 µM (≈ 6.15 µg/mL)
- Papp (A−B) (MDCK-MDR1 cells): 9.5 ×10⁻⁶ cm/s
- Papp (B−A) (MDCK-MDR1 cells): 8.4 ×10⁻⁶ cm/s
- Efflux ratio (MDCK-MDR1 cells): 0.9
- % remaining after a 60-min incubation (mouse liver microsomes): 40%
- t1/2 (mouse liver microsomes): 49 min
- % remaining after a 60-min incubation (rat liver microsomes): 64%
- t1/2 (rat liver microsomes): > 60 min
- % remaining after a 60-min incubation (human liver microsomes): 99%
- t1/2 (human liver microsomes): > 60 min

SMILES: COc1ccc(Nc2nc(-c3ccc(OC)c(OC)c3)cs2)nc1 [IND44]
- Solubility pH 7.4 ([2]; room temperature overnight): <1 μM
- % remaining after a 60-min incubation (mouse liver microsomes): 24%
- t1/2 (mouse liver microsomes): 29 min
- % remaining after a 60-min incubation (rat liver microsomes): 39%
- t1/2 (rat liver microsomes): 45 min
- % remaining after a 60-min incubation (human liver microsomes): 48%
- t1/2 (human liver microsomes): 58 min

SMILES: Cc1ccc(Nc2nc(-c3ccncc3)cs2)nc1 [IND29]
- EC50 [1]: 1570 nM

SMILES: Cc1ccc(Nc2nc(-c3cccc(C#N)c3)cs2)nc1 [IND38]
- EC50 [1]: 2290 nM
